Source: ChEMBL document CHEMBL1153436, “2-Pyridyl P1'-substituted symmetry-based human immunodeficiency virus protease inhibitors (A-792611 and A-790742) with potential for convenient dosing and reduced side effects” (J Med Chem, 2009)

Columns and labels:
[1] = AUC in Sprague-Dawley rat at 5 mg/kg, po in presence of ritonavir; format: ADME, organism-based; design: dose 5 mg/kg, route oral; conditions: plasma
How it was run: (§1)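 Male Sprague-Dawley-derived rats (n = 3) dosed iv or by oral gavage with 5 mg/mL solutions in 5% dextrose containing 20% ethanol, 30% propylene glycol and methanesulfonic acid equivalents. Plasma was sampled at 10 time points over 8 h, extracted into ethyl acetate/hexane and analysed by reversed-phase HPLC with internal standard. AUC in µg·h/mL.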

[2] = system: Human immunodeficiency virus 1; test: Antiviral activity against wild-type HIV1 pNL4-3 infected in human MT4 cells after 5 days by MTT assay in presence of 50% human serum; format: functional, organism-based; conditions: Human immunodeficiency virus 1, MT4, 120 h
[3] = Clearance in Sprague-Dawley rat at 5 mg/kg, iv; format: ADME, organism-based; design: dose 5 mg/kg, route intravenous; conditions: in vivo; how it was run: as §1
[4] = system: Human immunodeficiency virus 1; test: Antiviral activity against wild-type HIV1 pNL4-3 infected in human MT4 cells after 5 days by MTT assay; format: functional, organism-based; conditions: Human immunodeficiency virus 1, MT4, 120 h
[5] = system: Human immunodeficiency virus 1; test: Fold resistance, ratio of EC50 for HIV1 bearing protease gene with A17 mutation to EC50 for wild-type HIV1 pNL4-3; format: functional
How it was run: (§2)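 HIV-1 A17 mutant clone carrying protease mutations L10F, V32I, M46I, I47V, Q58E and I84V, generated by in vitro serial passage under LPV/RTV. EC50 was determined in MT-4 cells. Wild-type reference strain was HIV-1 pNL4-3.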

[6] = Half life in Sprague-Dawley rat at 5 mg/kg, iv; format: ADME, organism-based; design: dose 5 mg/kg, route intravenous; conditions: in vivo; how it was run: as §1
[7] = AUC in Sprague-Dawley rat at 5 mg/kg, po; format: ADME, organism-based; design: dose 5 mg/kg, route oral; conditions: plasma; how it was run: as §1
[8] = system: Human immunodeficiency virus 1; test: Antiviral activity against HIV1 bearing protease gene with A17 mutation infected in human MT4 cells after 5 days by MTT assay; format: functional, organism-based; conditions: Human immunodeficiency virus 1, MT4, 120 h; how it was run: as §2
[9] = Oral bioavailability in Sprague-Dawley rat at 5 mg/kg; format: ADME, organism-based; conditions: in vivo; how it was run: as §1

| Structure (SMILES) | AUC [1] [ng·h/mL] | EC50 [2] [nM] | clearance [3] [mL/min/kg] | EC50 [4] [nM] | Ratio EC50 [5] | half-life [6] [min] | AUC [7] [ng·h/mL] | EC50 [8] [nM] | bioavailability [9] [%] |
| --- | --- | --- | --- | --- | --- | --- | --- | --- | --- |
| COC(=O)N[C@H](C(=O)N[C@@H](Cc1ccc(-c2ccccn2)cc1)C[C@H](O)[C@H](Cc1ccccc1)NC(=O)[C@@H](N1CCN(Cc2ccccc2OC)C1=O)C(C)(C)C)C(C)(C)C | 9380 | 17 | 36 | 4 | 12 | 72 | 70 | 49 | 3.1 |
| COC(=O)N[C@H](C(=O)N[C@H](Cc1ccc(-c2ccccn2)cc1)C[C@H](O)[C@H](Cc1ccccc1)NC(=O)[C@@H](N1CCN(Cc2cccc(C(C)(C)C)n2)C1=O)C(C)(C)C)C(C)(C)C |  | 311 |  | 15 | 10 |  |  | 151 |  |
| COC(=O)N[C@H](C(=O)N[C@@H](Cc1ccc(-c2ccccn2)cc1)[C@@H](O)C[C@H](Cc1ccccc1)NC(=O)[C@@H](N1CCN(Cc2ccccc2)C1=O)C(C)(C)C)C(C)(C)C |  | 10 |  | 1 | 4 |  |  | 4 |  |
| COC(=O)N[C@H](C(=O)N[C@@H](Cc1ccc(-c2ccccn2)cc1)[C@@H](O)C[C@H](Cc1ccccc1)NC(=O)[C@@H](N1CCN(Cc2csc(C)n2)C1=O)C(C)(C)C)C(C)(C)C | 8400 | 34 | 31.7 | 3 | <1 | 30 | 320 | 2 | 11.2 |
| COC(=O)N[C@H](C(=O)N[C@@H](Cc1ccc(-c2ccccn2)cc1)C[C@H](O)[C@H](Cc1ccccc1)NC(=O)[C@@H](N1CCN(Cc2cccc(F)c2)C1=O)C(C)(C)C)C(C)(C)C |  | 28 |  | 4 | 9 |  |  | 38 |  |
| COC(=O)N[C@H](C(=O)N[C@@H](Cc1ccc(-c2ccccn2)cc1)C[C@H](O)[C@H](Cc1ccccc1)NC(=O)[C@@H](N1CCN(Cc2ccccc2C)C1=O)C(C)(C)C)C(C)(C)C |  | 30 |  | 10 | 7 |  |  | 72 |  |
| COC(=O)N[C@H](C(=O)N[C@@H](Cc1ccc(-c2ccccn2)cc1)C[C@H](O)[C@H](Cc1ccccc1)NC(=O)[C@@H](N1CCN(Cc2cccc(OC)c2)C1=O)C(C)(C)C)C(C)(C)C |  | 65 |  | 14 | 4 |  |  | 53 |  |
| COC(=O)N[C@H](C(=O)N[C@@H](Cc1ccc(-c2ccccn2)cc1)C[C@H](O)[C@H](Cc1ccccc1)NC(=O)[C@@H](N1CCN(Cc2csc(C)n2)C1=O)C(C)(C)C)C(C)(C)C |  | 94 |  | 10 | 1 |  |  |  |  |
| COC(=O)N[C@H](C(=O)N[C@H](Cc1ccc(-c2ccccn2)cc1)C[C@H](O)[C@H](Cc1ccccc1)NC(=O)[C@@H](N1CCN(Cc2nc3ccccc3n2C)C1=O)C(C)(C)C)C(C)(C)C | 1170 | 33 | 54 | 3 | 7 | 42 |  | 20 | 0.1 |
| COC(=O)N[C@H](C(=O)N[C@H](Cc1ccc(-c2ccccn2)cc1)C[C@H](O)[C@H](Cc1ccccc1)NC(=O)[C@@H](N1CCN(Cc2ccccc2)C1=O)C(C)(C)C)C(C)(C)C |  | 43 |  | 11 | 3 |  |  | 37 |  |
| COC(=O)N[C@H](C(=O)N[C@@H](Cc1ccc(-c2ccccn2)cc1)C[C@H](O)[C@H](Cc1ccccc1)NC(=O)[C@@H](N1CCN(Cc2nc3ccccc3n2C)C1=O)C(C)(C)C)C(C)(C)C |  | 346 |  | 140 | <1 |  |  | 32 |  |
| COC(=O)N[C@H](C(=O)N[C@H](Cc1ccc(-c2ccccn2)cc1)C[C@H](O)[C@H](Cc1ccccc1)NC(=O)[C@@H](N1CCN(Cc2cccc(C)n2)C1=O)C(C)(C)C)C(C)(C)C |  | 27 |  | 5 | 4 |  |  | 21 |  |
| COC(=O)N[C@H](C(=O)N[C@H](Cc1ccc(-c2ccccn2)cc1)C[C@H](O)[C@H](Cc1ccccc1)NC(=O)[C@@H](N1CCN(Cc2csc(-c3cccnc3)n2)C1=O)C(C)(C)C)C(C)(C)C |  | 15 |  | 2 | 4 |  |  | 7 |  |
| COC(=O)N[C@H](C(=O)N[C@@H](Cc1ccc(-c2ccccn2)cc1)[C@@H](O)C[C@H](Cc1ccccc1)NC(=O)[C@@H](N1CCN(Cc2csc(C(C)C)n2)C1=O)C(C)(C)C)C(C)(C)C |  | 13 |  | 1 | 1 |  |  |  |  |
| COC(=O)N[C@H](C(=O)N[C@@H](Cc1ccc(-c2ccccn2)cc1)C[C@H](O)[C@H](Cc1ccccc1)NC(=O)[C@@H](N1CCN(Cc2cccc(C(C)(C)O)n2)C1=O)C(C)(C)C)C(C)(C)C | 830 | 53 | 23.3 | 6 |  | 60 | 200 | 4 | 5.7 |
| COC(=O)N[C@H](C(=O)N[C@H](Cc1ccc(-c2ccccn2)cc1)C[C@H](O)[C@H](Cc1ccccc1)NC(=O)[C@@H](N1CCN(Cc2ccnc3ccccc23)C1=O)C(C)(C)C)C(C)(C)C | 9200 | 21 | 41.7 | 5 | 2 | 36 |  | 8 | 0 |
| COC(=O)N[C@H](C(=O)N[C@@H](Cc1ccc(-c2ccccn2)cc1)C[C@H](O)[C@H](Cc1ccccc1)NC(=O)[C@@H](N1CCN(Cc2ccccc2F)C1=O)C(C)(C)C)C(C)(C)C |  | 36 |  | 11 |  |  |  | 88 |  |
| COC(=O)N[C@H](C(=O)N[C@@H](Cc1ccc(-c2ccccn2)cc1)[C@@H](O)C[C@H](Cc1ccccc1)NC(=O)[C@@H](N1CCN(Cc2nc3ccccc3n2C)C1=O)C(C)(C)C)C(C)(C)C |  | 82 |  | 7 | <1 |  |  | 3 |  |
| COC(=O)N[C@H](C(=O)N[C@@H](Cc1ccc(-c2ccccn2)cc1)C[C@H](O)[C@H](Cc1ccccc1)NC(=O)[C@@H](N1CCN(Cc2ccc(N)cc2)C1=O)C(C)(C)C)C(C)(C)C |  | 63 |  | 10 | 3 |  |  | 30 |  |
| COC(=O)N[C@H](C(=O)N[C@@H](Cc1ccc(-c2ccccn2)cc1)C[C@H](O)[C@H](Cc1ccccc1)NC(=O)[C@@H](N1CCN(Cc2csc(-c3cccnc3)n2)C1=O)C(C)(C)C)C(C)(C)C | 120 | 26 | 34.2 | 8 | 1 | 42 | 20 |  | 0.8 |
| COC(=O)N[C@H](C(=O)N[C@@H](Cc1ccc(-c2ccccn2)cc1)C[C@H](O)[C@H](Cc1ccccc1)NC(=O)[C@@H](N1CCN(Cc2ccc(F)cc2)C1=O)C(C)(C)C)C(C)(C)C |  | 33 |  | 6 | 7 |  |  | 42 |  |
| COC(=O)N[C@H](C(=O)N[C@H](Cc1ccc(-c2ccccn2)cc1)C[C@H](O)[C@H](Cc1ccccc1)NC(=O)[C@@H](N1CCN(Cc2cccc(C(C)C)n2)C1=O)C(C)(C)C)C(C)(C)C |  | 105 |  | 15 | 4 |  |  | 66 |  |
| COC(=O)N[C@H](C(=O)N[C@@H](Cc1ccc(-c2ccccn2)cc1)[C@@H](O)C[C@H](Cc1ccccc1)NC(=O)[C@@H](N1CCN(Cc2cccc(C)n2)C1=O)C(C)(C)C)C(C)(C)C |  | 30 |  | 5 | 1 |  |  |  |  |
